Consider 7 compounds from ChEMBL document CHEMBL4265993, “Antibacterial Cyclic Lipopeptide Enamidonins with an Enamide-Linked Acyl Chain from a Streptomyces Species” (2018).

In brackets after ≈: the same amount, converted by molar mass. Activity calls are given as the source filed them. The rule behind the calls is not given here. Where only a bound is given, the exact number is not on record here.

Usually MIC stands for the lowest concentration found to suppress growth.

Holding throughout (type): functional
For assay [1], the system named is Bacillus subtilis. Kind of assay: Antibacterial activity against Bacillus subtilis assessed as diameter of inhibition zone after 24 hrs by disk diffusion method. The procedure, abridged:
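Disk diffusion. B. subtilis colonies cultured 24 h at 28 °C were suspended in sterile distilled water and inoculated onto nutrient agar. A 6 mm i.d. paper disk holding sample was placed on the plate, which was incubated 24 h at 28 °C. Read-out was the inhibition zone.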
On the technique in general: Agar diffusion results depend on both activity and mobility in agar.

Assay [2] relates to Staphylococcus aureus. Kind of assay: Antibacterial activity against Staphylococcus aureus RN4220 after 24 hrs by two-fold serial dilution method. Particulars: RN4220, 24 h. The procedure, abridged: (§1)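 Broth microdilution MIC. Bacteria grown to mid-log phase in appropriate media and seeded in 96-well microtiter plates at 10^5 cells/mL. Treated with serial 2-fold dilutions of compounds prepared in DMSO, with ciprofloxacin as the reference drug. MIC determined in triplicate.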

The test system of assay [3] is Staphylococcus aureus. Kind of assay: Antibacterial activity against quinolone-resistant Staphylococcus aureus CCARM 3519 after 24 hrs by two-fold serial dilution method. Particulars: CCARM 3519, 24 h. The procedure, abridged: (§2)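 MIC by broth microdilution. Bacteria were grown to mid-log phase in appropriate growth media and seeded into 96-well plates at 10^5 cells/mL. Compounds, with ciprofloxacin as reference, were prepared in DMSO and tested as serial 2-fold dilutions. MICs were determined in triplicate.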

A further assay deals with Enterococcus faecalis. The experiment in a line: Antibacterial activity against Enterococcus faecalis KCTC 5191 after 24 hrs by two-fold serial dilution method. Particulars: KCTC 5191, 24 h. The procedure, abridged: as §1
A further assay deals with Acinetobacter baumannii. Kind of assay: Antibacterial activity against Acinetobacter baumannii KCTC 2508 after 24 hrs by two-fold serial dilution method. Particulars: KCTC 2508, 24 h. An outline of the steps: as §1
In assay [4] the test system is Staphylococcus aureus. The experiment in a line: Antibacterial activity against methicillin-resistant Staphylococcus aureus CCARM 3506 after 24 hrs by two-fold serial dilution method. Particulars: CCARM 3506, 24 h. An outline of the steps: as §2
Assay [5] has as its system Staphylococcus aureus. Kind of assay: Antibacterial activity against quinolone-resistant Staphylococcus aureus CCARM 3505 after 24 hrs by two-fold serial dilution method. Particulars: CCARM 3505, 24 h. The procedure, abridged:
as §2

The next assay concerns Streptococcus pneumoniae. The experiment in a line: Antibacterial activity against Streptococcus pneumoniae KCTC 5412 after 24 hrs by two-fold serial dilution method. Particulars: KCTC 5412, 24 h. An outline of the steps:
as §1

Another assay deals with Escherichia coli. Kind of assay: Antibacterial activity against Escherichia coli CCARM 1356 after 24 hrs by two-fold serial dilution method. Particulars: CCARM 1356, 24 h. An outline of the steps: as §1
The next assay deals with Pseudomonas aeruginosa. The experiment in a line: Antibacterial activity against Pseudomonas aeruginosa KCTC 2004 after 24 hrs by two-fold serial dilution method. Particulars: KCTC 2004, 24 h. The procedure, abridged: as §1
In assay [6] the test system is Bacillus subtilis. Kind of assay: Antibacterial activity against Bacillus subtilis KCTC 1021 after 24 hrs by two-fold serial dilution method. Particulars: KCTC 1021, 24 h. The procedure, abridged: as §1
The test system of assay [7] is Staphylococcus aureus. Kind of assay: Antibacterial activity against methicillin-resistant Staphylococcus aureus CCARM 3167 after 24 hrs by two-fold serial dilution method. Particulars: CCARM 3167, 24 h. The procedure, abridged: as §2

For `CC[C@H](C)[C@@H]1NC(=O)[C@H]([C@@H](C)O)NC(=O)[C@@H](N)CNC(=O)[C@@H](CNC(=O)/C=C/NC(=O)/C=C/C=C/CCC/C=C/CC[C@@H](C)O)NC1=O`, the result in the assay on Bacillus subtilis [1] was inactive.
Turning to `CC(C)C[C@@H]1NC(=O)CN2C(=O)[C@H](CNC(=O)[C@@H](CNC(=O)/C=C/NC(=O)/C=C/C=C/CCC/C=C/CC[C@@H](C)O)NC1=O)NC2(C)C`, the minimal inhibitory concentration (MIC) in the assay on Staphylococcus aureus [2] was more than 128 µg/mL; in the assay with Staphylococcus aureus [3], 16 µg/mL (≈ 23.8 µM); in the assay on Enterococcus faecalis it was 8 µg/mL (≈ 11.9 µM); in the assay on Acinetobacter baumannii, more than 128 µg/mL; against Staphylococcus aureus [4] it was 8 µg/mL (≈ 11.9 µM); against Staphylococcus aureus [5], 16 µg/mL (≈ 23.8 µM). Besides, the MIC was more than 128 µg/mL in the assay with Streptococcus pneumoniae; more than 128 µg/mL against Escherichia coli; more than 128 µg/mL in the assay on Pseudomonas aeruginosa; 16 µg/mL (≈ 23.8 µM) against Bacillus subtilis [6]; 32 µg/mL (≈ 47.6 µM) in the assay with Staphylococcus aureus [7]. Besides, the “diameter of the inhibition zone (DIZ)” value with Bacillus subtilis [1] stood at 13.5 mm.
For the compound `CC(C)C[C@@H]1NC(=O)CNC(=O)[C@@H](N)CNC(=O)[C@@H](CNC(=O)/C=C/NC(=O)/C=C/C=C/CCC/C=C/CC[C@@H](C)O)NC1=O`, in the assay on Bacillus subtilis [1], the outcome was inactive.
Regarding `C[C@@H](O)CC/C=C/CCC/C=C/C=C/C(=O)N/C=C/C(=O)NC[C@H]1NC(=O)[C@H](Cc2ccccc2)NC(=O)CN2C(=O)[C@H](CNC1=O)NC2(C)C`, the minimum inhibitory concentration (MIC) in the assay with Staphylococcus aureus [2], against Staphylococcus aureus [3], in the assay on Enterococcus faecalis, in the assay on Acinetobacter baumannii, in the assay with Staphylococcus aureus [4] and in the assay with Staphylococcus aureus [5] was more than 128 µg/mL throughout. The MIC against Streptococcus pneumoniae is more than 128 µg/mL; in the assay on Escherichia coli it was more than 128 µg/mL; with Pseudomonas aeruginosa, more than 128 µg/mL; with Bacillus subtilis [6], 4 µg/mL (≈ 5.67 µM); with Staphylococcus aureus [7], more than 128 µg/mL. Also, in the assay with Bacillus subtilis [1], the “diameter of the inhibition zone (DIZ)” value turned out to be 15 mm.
With `CC[C@H](C)[C@@H]1NC(=O)[C@H]([C@@H](C)O)N2C(=O)[C@H](CNC(=O)[C@@H](CNC(=O)/C=C/NC(=O)/C=C/C=C/CCC/C=C/CC[C@@H](C)O)NC1=O)NC2(C)C`, the MIC is 32 µg/mL (≈ 44.7 µM) against Staphylococcus aureus [2]; 32 µg/mL (≈ 44.7 µM) in the assay on Staphylococcus aureus [3]; 64 µg/mL (≈ 89.4 µM) in the assay with Enterococcus faecalis; more than 128 µg/mL in the assay on Acinetobacter baumannii; 16 µg/mL (≈ 22.3 µM) in the assay with Staphylococcus aureus [4]; 32 µg/mL (≈ 44.7 µM) with Staphylococcus aureus [5]. In addition, the minimum inhibitory concentration (MIC) against Streptococcus pneumoniae is more than 128 µg/mL; against Escherichia coli it was more than 128 µg/mL; against Pseudomonas aeruginosa, more than 128 µg/mL; in the assay on Bacillus subtilis [6] it was 16 µg/mL (≈ 22.3 µM); against Staphylococcus aureus [7], 64 µg/mL (≈ 89.4 µM). In addition, the “diameter of the inhibition zone (DIZ)” value with Bacillus subtilis [1] was determined as 13.5 mm.
With `O=C(O)c1cn(C2CC2)c2cc(N3CCNCC3)c(F)cc2c1=O` [CIPROFLOXACIN], the minimal inhibitory concentration (MIC) against Enterococcus faecalis was 1 µg/mL (≈ 3.02 µM); in the assay with Acinetobacter baumannii, 0.25 µg/mL (≈ 0.754 µM); against Staphylococcus aureus [5], 32 µg/mL (≈ 96.6 µM); against Escherichia coli, 64 µg/mL (≈ 193 µM); in the assay with Bacillus subtilis [6] it was 0.0312 µg/mL (≈ 0.0943 µM); in the assay on Staphylococcus aureus [7], 4 µg/mL (≈ 12.1 µM).
On to `C[C@@H](O)CC/C=C/CCC/C=C/C=C/C(=O)N/C=C/C(=O)NC[C@H]1NC(=O)[C@H](Cc2ccccc2)NC(=O)CNC(=O)[C@@H](N)CNC1=O`, for which the outcome in the assay on Bacillus subtilis [1] was inactive.
